# Sampled rows, rich in hits. Any-hit rate of the full collection: about 1.9%.
# M4 PAM – human M4 muscarinic receptor positive allosteric modulators, primary screen, CHO-K1 cells, Fluo-8 calcium fluorescence. Muscarinic acetylcholine receptor M4 (Homo sapiens), P08173. CHO-K1 hM4/Gqi5, ACh EC20; 0% = ACh EC20, 100% = maximal ACh. activation, % at 3 µM. 360,000 tested, 0.4% active;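 active means activation above its plate's cutoff, the mean activation of sample wells plus 3 SD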
# Target sequence (P08173 whole entry, looked up): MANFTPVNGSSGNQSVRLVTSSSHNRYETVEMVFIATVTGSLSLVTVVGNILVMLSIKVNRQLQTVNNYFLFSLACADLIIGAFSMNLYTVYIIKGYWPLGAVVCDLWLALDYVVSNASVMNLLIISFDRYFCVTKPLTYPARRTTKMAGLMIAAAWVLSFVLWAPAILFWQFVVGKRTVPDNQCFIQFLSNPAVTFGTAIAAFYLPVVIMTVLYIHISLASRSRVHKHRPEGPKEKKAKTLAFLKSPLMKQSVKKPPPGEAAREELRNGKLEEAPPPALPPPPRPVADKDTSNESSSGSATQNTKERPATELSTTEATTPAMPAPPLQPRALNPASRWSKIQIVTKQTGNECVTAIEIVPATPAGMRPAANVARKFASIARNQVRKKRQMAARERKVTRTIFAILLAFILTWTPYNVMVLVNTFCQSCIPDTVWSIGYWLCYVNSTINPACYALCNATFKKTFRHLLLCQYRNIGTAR
# M5 PAM – human M5 muscarinic receptor positive allosteric modulators, primary screen, CHO-K1 cells, Fluo-8 calcium fluorescence. Muscarinic acetylcholine receptor M5 (Homo sapiens), P08912. CHO-K1 hM5, ACh EC20 PAM; 0% = ACh EC20, 100% = ACh EC100. activation, % at 3 µM. 360,000 tested, 0.3% active;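 active means activation above the run cutoff, the mean activation of all test compounds plus 3 SD, cut at about 18% in these data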
#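 Replicates: One well per compound, no replicates | System: Human M5 receptor in CHO-K1 cells | Benchmarks: Low control EC20 acetylcholine (0%), high control EC100 acetylcholine (100%) | Probe or stimulus: Acetylcholine, EC20 level | Times: Fluo-8 loading 80 min at 37 °C plus 30 min room temperature | Signal: Intracellular calcium via Fluo-8 fluorescence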
# CHRM5 agonist – human M5 muscarinic receptor agonists, primary screen, CHO-K1 cells, Fluo-8 calcium fluorescence. Muscarinic acetylcholine receptor M5 (Homo sapiens), P08912. CHO-K1 hM5 cells; 0% DMSO wells, 100% maximal acetylcholine response. activation, % at 3 µM. 360,000 tested, 0.19% active. AID 624037, 2012;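 active means activation above the run's mean over test compounds plus 3 SD, cut at about 23% in these data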;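 further: signal is peak over basal fluorescence ratio across the kinetic read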
# M4 antag – human M4 muscarinic receptor antagonists, primary screen, CHO cells, Fluo-8 calcium fluorescence; CHO-hM4 cells, ACh EC80; inhibition, % at 3 µM; 360,000 tested, 0.73% active; AID 624125, 2012;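 active means inhibition above its plate's cutoff, the mean inhibition of sample wells plus 3 SD, cut at about 27% in these data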;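 further: 0% = acetylcholine EC80 with DMSO and 100% = DMSO without agonist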
# M5 antag – human M5 muscarinic receptor antagonists, primary screen, CHO cells, Fluo-8 calcium fluorescence; Muscarinic acetylcholine receptor M5 (Homo sapiens), P08912; CHO-hM5 cells, ACh EC80; inhibition, % at 3 µM; 360,000 tested, 0.59% active; AID 624040, 2012;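 active means inhibition above a per-plate cutoff, the mean of that plate's test compounds plus 3 SD, cut at about 27% in these data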;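 further: 0% = acetylcholine EC80 with DMSO and 100% = DMSO without agonist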
# M4 ag – human M4 muscarinic receptor agonists, primary screen, CHO-K1 cells, Fluo-8 calcium fluorescence; activation, % at 3 µM; CHO-K1 hM4/Gqi5; vehicle 0%, full acetylcholine response 100%; 360,000 tested, 0.14% active; Muscarinic acetylcholine receptor M4 (Homo sapiens), P08173;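 active means activation above the run mean over all test wells plus 3 SD, cut at about 32% in these data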;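 further: peak over basal fluorescence ratio per well then scaled between controls; 0% = DMSO wells and 100% = acetylcholine at EC100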
# Starred values were filed as active, the others as inactive.
SMILES,M4 PAM,M5 PAM,CHRM5 agonist,M4 antag,M5 antag,M4 ag
COc1ccccc1N1CCNC(C)C1=O (stereo not given),14*,8,-2,-6,-1,0
Cc1ccccc1-n1c(SCC(=O)N2CCCC2)nnc1-c1ccccn1,6,19*,2,-4,-21,1
COc1ccc(N2CC(C(=O)N3CCN(c4ccccc4)CC3)CC2=O)cc1 (stereo not given),0,-13,-4,4,31*,1
Cc1ccc2c(C(=O)CN3CCOCC3)c(C)[nH]c2c1,10,25*,2,-10,-12,0
CC(OC(=O)CCCN=C1NS(=O)(=O)c2ccccc21)C(=O)c1ccccc1 (stereo not given),3,-1,26*,-11,2,18
Cc1ccc(/C=C2\SC(N3CCN(C(c4ccccc4)c4ccccc4)CC3)=NC2=O)o1,-44,-19,-7,82*,38*,1
CC(=O)NCCCNC(=S)NCCCN(Cc1ccc(Cl)cc1)c1ccc(Br)cn1,-5,1,2,1,-4,10
CCOC(=O)c1cnc2ccc(Br)cc2c1NCC(C)O (stereo not given),4,4,-2,-1,-2,0
CC(C)Nc1nc(NCc2ccccc2)c2sccc2n1,-5,-6,1,-3,4,8
Cc1cc(OCC(=O)Nc2cccc(S(=O)(=O)N3CCCCC3)c2)ccc1Cl,-7,-15,2,4,14,5
COc1ccc(Cn2c(O)c(C=Nc3ccccc3C(=O)O)c3ccccc3c2=O)cc1,16,13,3,-18,-3,-2
O=C(c1cccs1)N1C[C@@H](O)[C@H](n2cc(-c3ccc(F)cc3)nn2)C[C@@H]1c1ccccc1,-3,2,-1,-21,-5,9
Cc1cccc(-n2cnc3sc(C)c(C)c3c2=O)c1,0,-11,-8,0,35*,0
CCc1nc2ccccc2c(C(=O)OCC(=O)Nc2cccc(S(=O)(=O)N3CCOCC3)c2)c1C,-19,-18,4,30*,11,11
C[C@@H]1CN([C@@H](C)CO)S(=O)(=O)c2ccc(Br)cc2O[C@@H]1CN(C)Cc1cccnc1,-4,-3,0,7,5,0
OC1(c2cccs2)CN(c2ccc(Cl)cc2)C2=[N+]1CCCC2 (stereo not given),-24,-32,-18,30*,29*,1
CCOC(=O)C1(CCCc2ccccc2)CCN(C(=O)CSC)CC1,-5,-1,2,4,2,4
OC1(c2cccs2)CN(c2ccc(Cl)cc2)C2=[N+]1CCCS2 (stereo not given),2,3,-5,-1,11,1
CC1(C(=O)Nc2ccc(Cl)c(C(F)(F)F)c2)Cc2c(-c3ccc(C(N)=O)cc3)ccnc2O1 (stereo not given),-4,-3,2,0,0,4
O=C(NC(=S)NN1CCCCC1c1cccnc1)c1ccc(Cl)cc1Cl (stereo not given),2,22*,2,-11,-14,0
CN(C)CCC(=O)N1c2ccccc2Sc2ccc(Cl)cc21,-24,-20,-10,96*,100*,0
CC(=O)OC(C[N+]1(C)CCCCCC1)c1ccccc1 (stereo not given),-15,-17,-7,37*,28*,0
Cc1ccc(C)c(C(Nc2ccccc2)c2ccc3ccc(C)nc3c2O)c1 (stereo not given),-6,-12,0,14,8,-2
Cc1ccc2oc(NC3=NC4(CCCC4)C4=C(CCCC4=O)N3)nc2c1,3,-6,0,3,11,0
Cc1ccc(S(=O)(=O)N2[C@@H](c3cccc(Cl)c3)C(C(=O)OC(C)(C)C)=CC[C@H]2c2ccc(C(C)C)cc2)cc1,-3,-5,1,1,10,1
SMILES,M4 PAM,M5 PAM,CHRM5 agonist,M4 antag,M5 antag,M4 ag
CCCN(C)C1CN(Cc2cn(Cc3cc(C)cc(C)c3)nn2)S(=O)(=O)C1 (stereo not given),5,-10,3,-7,10,1
COc1ccc(CCn2c(=O)[nH]c3cc(C(=O)NCCCN4CCOCC4)ccc3c2=O)cc1OC,-1,2,3,-7,6,1
CCOc1cc(NCc2ccccc2)c2ncn(C(C)C)c2c1,-2,2,6,-4,10,7
COC(=O)c1cc(Oc2ccc(C(=O)OC)cc2N)cc(C(=O)OC)c1,20*,-14,0,-2,-9,1
CC(=O)c1ccccn1,1,0,2,-10,3,1
C=CCn1c(C)c(C(C)=O)c(N2CCCC2)nc1=S,-14,7,-13,72*,-1,0
CC(C)c1ccc(C(C(=O)NC2CCCCC2)N(C(=O)c2csnn2)C2CC2)cc1 (stereo not given),10,3,-2,-15,-1,1
O=C(c1cc(COc2ccc3ncccc3c2)on1)N1CCCC1,6,-20,1,10,9,11
NS(=O)(=O)c1ccc(NC(=S)NCCc2ccccc2)cc1,-2,-6,-1,0,9,1
CCc1nc2ccc(C(=O)Nc3cccc(OCC(=O)N(C)C)c3)cn2c1N(C)Cc1cc2ccccc2s1,-12,-22,-2,34*,33*,15
Cc1ccc2c(c1)sc[n+]2Cc1ccccc1,-2,21*,19,21,10,-1
CNC[C@@H]1Oc2cc(Br)ccc2S(=O)(=O)N([C@@H](C)CO)C[C@@H]1C,-13,1,0,48*,0,1
O=C(COC(=O)c1ccco1)NCCNC(=O)COC(=O)c1ccco1,19*,8,-1,14,6,0
O=C(Nc1ccc(Cl)c(Cl)c1)O/N=C/c1ccncc1,-18,-16,7,14,32*,14

# Assay outcomes deposited in PubChem by The Scripps Research Institute Molecular Screening Center.
